In ChEMBL document CHEMBL3585281, “Antibacterial Labdane Diterpenoids from Vitex vestita” (2015):
Values after ≈ are worked out from the molar mass of the structure shown.

Legend:
Assay type in all cases: functional
[1] = system: MRC5; assay: Cytotoxicity against human MRC5 cells assessed as growth inhibition at 10^-5 M after 72 hrs by MTS assay relative to control; conditions: MRC5, 72 h, read-out: GI
Method in brief: (§1)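 Cells from ATCC; HCT-116 grown in RPMI 1640 and MRC5 in DMEM, each with 10% FCS and 1% glutamine, 37 °C, 5% CO2. Seeded at 2.5 × 10^3 cells/well, cultured 24 h, then exposed to compounds at 1 and 10 μM final for 72 h. MTS read-out, absorbance 490 nm; percent index from treated/control OD490 × 100, three experiments.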

[2] = system: Mammaliicoccus sciuri; assay: Antibacterial activity against Staphylococcus sciuri N993 after 18 hrs by agar dilution method; conditions: N993, 18 h
Method in brief: (§2)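 Agar-dilution MIC against Gram-positive strains. Compounds in DMSO, geometric dilutions giving final 100−0.75 mg/L in Mueller Hinton agar. Strains grown 18 h at 37 °C in trypticase soy broth, diluted in sterile water, spotted by Steers inoculator (about 1000 UFC/spot). Plates incubated 18 h at 37 °C; DMSO blank; ofloxacin positive control. MIC = lowest concentration with no visible growth.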

[3] = system: Enterococcus faecalis; assay: Antibacterial activity against Enterococcus faecalis N518 after 18 hrs by agar dilution method; conditions: N518, 18 h; method in brief: as §2
[4] = system: Enterococcus faecalis; assay: Antibacterial activity against Enterococcus faecalis CIP 103214 after 18 hrs by agar dilution method; conditions: CIP 103214, 18 h; method in brief: as §2
[5] = system: Bacillus spizizenii; assay: Antibacterial activity against Bacillus subtilis ATCC 6633 after 18 hrs by agar dilution method; conditions: ATCC 6633, 18 h; method in brief: as §2
[6] = system: Staphylococcus aureus; assay: Antibacterial activity against Staphylococcus aureus ATCC 25923 after 18 hrs by agar dilution method; conditions: ATCC 25923, 18 h; method in brief: as §2
[7] = system: Enterococcus durans; assay: Antibacterial activity against Enterococcus durans CIP 104999 after 18 hrs by agar dilution method; conditions: CIP 104999, 18 h; method in brief: as §2
[8] = system: Enterococcus faecium; assay: Antibacterial activity against Enterococcus faecium N733 after 18 hrs by agar dilution method; conditions: N733, 18 h; method in brief: as §2
[9] = system: Staphylococcus aureus; assay: Antibacterial activity against Staphylococcus aureus CIP 53156 after 18 hrs by agar dilution method; conditions: CIP 53156, 18 h; method in brief: as §2
[10] = system: Enterococcus faecium; assay: Antibacterial activity against Enterococcus faecium N490 after 18 hrs by agar dilution method; conditions: N490, 18 h; method in brief: as §2
[11] = system: Staphylococcus haemolyticus; assay: Antibacterial activity against Staphylococcus haemolyticus CIP 8156 after 18 hrs by agar dilution method; conditions: CIP 8156, 18 h; method in brief: as §2
[12] = system: Enterococcus faecalis; assay: Antibacterial activity against Enterococcus faecalis CIP 104676 after 18 hrs by agar dilution method; conditions: CIP 104676, 18 h; method in brief: as §2
[13] = system: Staphylococcus saprophyticus; assay: Antibacterial activity against Staphylococcus saprophyticus E260 after 18 hrs by agar dilution method; conditions: E260, 18 h; method in brief: as §2
[14] = system: Streptococcus agalactiae; assay: Antibacterial activity against Streptococcus agalactiae CIP 103227 after 18 hrs by agar dilution method; conditions: ATCC 13813, 18 h; method in brief: as §2
[15] = system: Enterococcus faecium; assay: Antibacterial activity against Enterococcus faecium CIP 103014 after 18 hrs by agar dilution method; conditions: CIP 103014, 18 h; method in brief: as §2
[16] = system: Enterococcus casseliflavus; assay: Antibacterial activity against Enterococcus casseliflavus CIP 103018 after 18 hrs by agar dilution method; conditions: CIP 103018, 18 h; method in brief: as §2
[17] = system: Staphylococcus intermedius; assay: Antibacterial activity against Staphylococcus intermedius N987 after 18 hrs by agar dilution method; conditions: N987, 18 h; method in brief: as §2
[18] = system: Enterococcus faecalis; assay: Antibacterial activity against Enterococcus faecalis N520 after 18 hrs by agar dilution method; conditions: N520, 18 h; method in brief: as §2
[19] = system: Listeria monocytogenes; assay: Antibacterial activity against Listeria monocytogenes N836 after 18 hrs by agar dilution method; conditions: N836, 18 h; method in brief: as §2
[20] = system: Bacillus cereus; assay: Antibacterial activity against Bacillus cereus N258 after 18 hrs by agar dilution method; conditions: N258, 18 h; method in brief: as §2
[21] = system: Staphylococcus aureus; assay: Antibacterial activity against Staphylococcus aureus CIP 5710 after 18 hrs by agar dilution method; conditions: CIP 5710, 18 h; method in brief: as §2
[22] = system: Staphylococcus aureus; assay: Antibacterial activity against Staphylococcus aureus CRBIP 2121 after 18 hrs by agar dilution method; conditions: CRBIP 2121, 18 h; method in brief: as §2
[23] = system: Corynebacterium striatum; assay: Antibacterial activity against Corynebacterium striatum N840 after 18 hrs by agar dilution method; conditions: N840, 18 h; method in brief: as §2
[24] = system: Bacillus cereus; assay: Antibacterial activity against Bacillus cereus CIP 6624 after 18 hrs by agar dilution method; conditions: CIP 6624, 18 h; method in brief: as §2
[25] = system: Enterococcus gallinarum; assay: Antibacterial activity against Enterococcus gallinarum N492 after 18 hrs by agar dilution method; conditions: N492, 18 h; method in brief: as §2
[26] = system: Staphylococcus aureus; assay: Antibacterial activity against Staphylococcus aureus CIP 53154 after 18 hrs by agar dilution method; conditions: CIP 53154, 18 h; method in brief: as §2
[27] = system: MRC5; assay: Cytotoxicity against human MRC5 cells assessed as growth inhibition at 10^-6 M after 72 hrs by MTS assay relative to control; conditions: MRC5, 72 h, read-out: GI; method in brief: as §1
[28] = system: Enterococcus faecalis; assay: Antibacterial activity against Enterococcus faecalis N491 after 18 hrs by agar dilution method; conditions: N491, 18 h; method in brief: as §2
[29] = system: Bacillus cereus; assay: Antibacterial activity against Bacillus cereus N190 after 18 hrs by agar dilution method; conditions: N190, 18 h; method in brief: as §2
[30] = system: Listeria monocytogenes; assay: Antibacterial activity against Listeria monocytogenes CIP 103575 after 18 hrs by agar dilution method; conditions: CIP 103575, 18 h; method in brief: as §2
[31] = system: Enterococcus avium; assay: Antibacterial activity against Enterococcus avium CIP 104053 after 18 hrs by agar dilution method; conditions: CIP 104053, 18 h; method in brief: as §2
[32] = system: Staphylococcus aureus; assay: Antibacterial activity against Staphylococcus aureus CIP 7625 after 18 hrs by agar dilution method; conditions: CIP 7625, 18 h; method in brief: as §2
[33] = system: Staphylococcus lugdunensis; assay: Antibacterial activity against Staphylococcus lugdunensis ATCC 43809 after 18 hrs by agar dilution method; conditions: ATCC 43809, 18 h; method in brief: as §2
[34] = system: Staphylococcus saprophyticus; assay: Antibacterial activity against Staphylococcus saprophyticus CIP 76125 after 18 hrs by agar dilution method; conditions: CIP 76125, 18 h; method in brief: as §2
[35] = system: Enterococcus hirae; assay: Antibacterial activity against Enterococcus hirae CIP 5855 after 18 hrs by agar dilution method; conditions: CIP 5855, 18 h; method in brief: as §2
[36] = system: Enterococcus gallinarum; assay: Antibacterial activity against Enterococcus gallinarum CIP 105985 after 18 hrs by agar dilution method; conditions: CIP 105985, 18 h; method in brief: as §2
[37] = system: Staphylococcus aureus; assay: Antibacterial activity against Staphylococcus aureus CIP 483 after 18 hrs by agar dilution method; conditions: CIP 483, 18 h; method in brief: as §2
[38] = system: Listeria monocytogenes; assay: Antibacterial activity against Listeria monocytogenes N783 after 18 hrs by agar dilution method; conditions: N783, 18 h; method in brief: as §2
[39] = system: Listeria monocytogenes; assay: Antibacterial activity against Listeria monocytogenes N851 after 18 hrs by agar dilution method; conditions: N851, 18 h; method in brief: as §2
[40] = system: Enterococcus faecium; assay: Antibacterial activity against Enterococcus faecium N823 after 18 hrs by agar dilution method; conditions: N823, 18 h; method in brief: as §2
[41] = system: Listeria innocua; assay: Antibacterial activity against Listeria innocua E044 after 18 hrs by agar dilution method; conditions: E044, 18 h; method in brief: as §2
[42] = system: Bacillus cereus; assay: Antibacterial activity against Bacillus cereus N349 after 18 hrs by agar dilution method; conditions: N349, 18 h; method in brief: as §2
[43] = system: Staphylococcus epidermidis; assay: Antibacterial activity against Staphylococcus epidermidis CIP 53124 after 18 hrs by agar dilution method; conditions: CIP 53124, 18 h; method in brief: as §2
[44] = system: Staphylococcus aureus; assay: Antibacterial activity against Staphylococcus aureus ATCC 9144 oxford after 18 hrs by agar dilution method; method in brief: as §2
[45] = system: HCT-116; assay: Cytotoxicity against human HCT116 cells assessed as growth inhibition at 10^-6 M after 72 hrs by MTS assay relative to control; conditions: HCT-116, 72 h, read-out: GI; method in brief: as §1
[46] = system: Enterococcus faecium; assay: Antibacterial activity against Enterococcus faecium CIP 107387 after 18 hrs by agar dilution method; conditions: CIP 107387, 18 h; method in brief: as §2
[47] = system: Enterococcus casseliflavus; assay: Antibacterial activity against Enterococcus casseliflavus N487 after 18 hrs by agar dilution method; conditions: N487, 18 h; method in brief: as §2
[48] = system: Enterococcus gallinarum; assay: Antibacterial activity against Enterococcus gallinarum N489 after 18 hrs by agar dilution method; conditions: N489, 18 h; method in brief: as §2
[49] = system: Enterococcus faecium; assay: Antibacterial activity against Enterococcus faecium N507 after 18 hrs by agar dilution method; conditions: N507, 18 h; method in brief: as §2
[50] = system: HCT-116; assay: Cytotoxicity against human HCT116 cells assessed as growth inhibition at 10^-5 M after 72 hrs by MTS assay relative to control; conditions: HCT-116, 72 h, read-out: GI; method in brief: as §1

MIC [2]: > 79 µM
MIC [3]: > 79 µM
MIC [4]: > 79 µM
MIC [5]: 25 µM (≈ 7.96 µg/mL)
MIC [6]: > 79 µM
MIC [7]: 50 µM (≈ 15.9 µg/mL)
MIC [8]: > 79 µM
MIC [9]: 50 µM (≈ 15.9 µg/mL)
MIC [10]: 50 µM (≈ 15.9 µg/mL)
MIC [12]: > 79 µM
MIC [13]: > 79 µM
MIC [14]: 50 µM (≈ 15.9 µg/mL)
MIC [15]: > 79 µM
MIC [16]: > 79 µM
MIC [17]: 50 µM (≈ 15.9 µg/mL)
MIC [18]: > 79 µM
MIC [19]: 50 µM (≈ 15.9 µg/mL)
MIC [20]: 25 µM (≈ 7.96 µg/mL)
MIC [21]: > 79 µM
MIC [22]: 50 µM (≈ 15.9 µg/mL)
MIC [23]: 50 µM (≈ 15.9 µg/mL)
MIC [24]: 50 µM (≈ 15.9 µg/mL)
MIC [25]: > 79 µM
MIC [26]: 50 µM (≈ 15.9 µg/mL)
MIC [28]: > 79 µM
MIC [29]: 25 µM (≈ 7.96 µg/mL)
MIC [30]: > 79 µM
MIC [31]: > 79 µM
MIC [32]: > 79 µM
MIC [33]: 79 µM (≈ 25.2 µg/mL)
MIC [34]: > 79 µM
MIC [35]: > 79 µM
MIC [36]: > 79 µM
MIC [37]: > 79 µM
MIC [38]: 50 µM (≈ 15.9 µg/mL)
MIC [39]: 50 µM (≈ 15.9 µg/mL)
MIC [40]: > 79 µM
MIC [41]: 50 µM (≈ 15.9 µg/mL)
MIC [42]: 25 µM (≈ 7.96 µg/mL)
MIC [43]: 50 µM (≈ 15.9 µg/mL)
MIC [44]: 50 µM (≈ 15.9 µg/mL)
MIC [46]: > 79 µM
MIC [47]: > 79 µM
MIC [48]: 50 µM (≈ 15.9 µg/mL)
MIC [49]: > 79 µM
SMILES: C=C1CC[C@H]2C(C)(C)CCC[C@]2(C)[C@H]1C[C@H](O)C1=CCOC1=O
inhibition of growth at 10 µM [1]: 71%
MIC [11]: > 79 µM
inhibition of growth at 1 µM [27]: 0%
inhibition of growth at 1 µM [45]: 0%
inhibition of growth at 10 µM [50]: 69%
